# Article PMC6726563 (Structure (London, England : 1993), 2019)
# Experiments:
# [1] = biological target: native integrins expressed on U87MG (human (endogenous in U87MG)); assay: flow cytometry on cells
# [2] = biological target: recombinant integrin αVβ3 stably expressed on K562 cells (UniProt P06756); assay: flow cytometry on cells
# [3] = biological target: native integrin α5β1 on K562 cells (human (endogenous in K562)) (UniProt P08648); assay: flow cytometry on cells
# [4] = biological target: αVβ3** double mutant (β3-M180A and β3-R214G) transiently expressed on HEK293T cells (UniProt P06756); assay: flow cytometry on cells
# integrins αVβ3 and α5β1 = assay: Integrin selectivity of knottins; type: binding
# Human αVβ3 ectodomain = assay: Crystal structure of knottin bound to αVβ3 ectodomain; conditions: Mn2+
# Method in brief: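 Human αVβ3 ectodomain was expressed in insect cells and crystallized at 4 °C by hanging-drop vapor diffusion. Test compound (5 mM) was soaked into the crystals in well solution with 1 mM Mn2+ for 2–3 weeks. Crystals were harvested in 12% PEG 3500, 100 mM sodium acetate pH 4.5, 800 mM NaCl, 2 mM Mn2+ and 5 mM test compound. They were cryoprotected stepwise to 24% glycerol and flash frozen. Phases came from molecular replacement.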
# αVβ3 [5] = conditions: ref Kimura et al., 2009a; cited from earlier work
# α5β1 = conditions: ref Kimura et al., 2009a; cited from earlier work
# αVβ3 [6] = conditions: ref Van Agthoven et al., 2014; Xiong et al., 2002; cited from earlier work
# αVβ3 [7] = conditions: ref Reynolds et al., 2009; cited from earlier work
# [8] = system: patients with glioblastoma; conditions: ref Mason, 2015, cited from earlier work
# UniProt P08648, sequence (P08648 42-1049, chain 1 of 2): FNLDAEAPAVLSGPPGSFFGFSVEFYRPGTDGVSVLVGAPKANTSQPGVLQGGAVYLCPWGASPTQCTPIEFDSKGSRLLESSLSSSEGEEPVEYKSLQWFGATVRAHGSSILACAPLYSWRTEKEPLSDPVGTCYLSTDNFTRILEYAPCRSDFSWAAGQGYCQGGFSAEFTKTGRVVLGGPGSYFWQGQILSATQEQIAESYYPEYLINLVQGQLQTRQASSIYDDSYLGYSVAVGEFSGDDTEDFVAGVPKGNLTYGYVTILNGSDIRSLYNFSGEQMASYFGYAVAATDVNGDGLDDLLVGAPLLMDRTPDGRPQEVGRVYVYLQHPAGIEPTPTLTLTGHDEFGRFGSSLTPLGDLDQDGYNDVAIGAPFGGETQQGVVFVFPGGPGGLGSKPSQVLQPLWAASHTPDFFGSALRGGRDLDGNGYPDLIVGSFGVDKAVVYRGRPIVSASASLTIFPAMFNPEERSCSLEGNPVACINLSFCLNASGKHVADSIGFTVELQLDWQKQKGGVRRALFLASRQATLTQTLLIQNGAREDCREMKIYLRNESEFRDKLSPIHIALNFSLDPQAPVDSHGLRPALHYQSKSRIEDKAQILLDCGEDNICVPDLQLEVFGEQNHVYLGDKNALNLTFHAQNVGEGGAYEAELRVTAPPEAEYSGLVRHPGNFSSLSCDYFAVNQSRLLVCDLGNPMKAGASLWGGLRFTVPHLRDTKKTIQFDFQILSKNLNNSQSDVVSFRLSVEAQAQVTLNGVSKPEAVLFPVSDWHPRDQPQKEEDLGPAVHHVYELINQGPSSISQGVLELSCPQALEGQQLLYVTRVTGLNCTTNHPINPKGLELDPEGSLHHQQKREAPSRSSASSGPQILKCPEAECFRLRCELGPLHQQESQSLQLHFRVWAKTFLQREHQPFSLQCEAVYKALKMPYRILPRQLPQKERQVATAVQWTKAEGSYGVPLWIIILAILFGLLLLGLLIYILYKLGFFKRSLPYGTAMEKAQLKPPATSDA
# UniProt P08648, sequence (P05556 21-798, chain 2 of 2, further chain): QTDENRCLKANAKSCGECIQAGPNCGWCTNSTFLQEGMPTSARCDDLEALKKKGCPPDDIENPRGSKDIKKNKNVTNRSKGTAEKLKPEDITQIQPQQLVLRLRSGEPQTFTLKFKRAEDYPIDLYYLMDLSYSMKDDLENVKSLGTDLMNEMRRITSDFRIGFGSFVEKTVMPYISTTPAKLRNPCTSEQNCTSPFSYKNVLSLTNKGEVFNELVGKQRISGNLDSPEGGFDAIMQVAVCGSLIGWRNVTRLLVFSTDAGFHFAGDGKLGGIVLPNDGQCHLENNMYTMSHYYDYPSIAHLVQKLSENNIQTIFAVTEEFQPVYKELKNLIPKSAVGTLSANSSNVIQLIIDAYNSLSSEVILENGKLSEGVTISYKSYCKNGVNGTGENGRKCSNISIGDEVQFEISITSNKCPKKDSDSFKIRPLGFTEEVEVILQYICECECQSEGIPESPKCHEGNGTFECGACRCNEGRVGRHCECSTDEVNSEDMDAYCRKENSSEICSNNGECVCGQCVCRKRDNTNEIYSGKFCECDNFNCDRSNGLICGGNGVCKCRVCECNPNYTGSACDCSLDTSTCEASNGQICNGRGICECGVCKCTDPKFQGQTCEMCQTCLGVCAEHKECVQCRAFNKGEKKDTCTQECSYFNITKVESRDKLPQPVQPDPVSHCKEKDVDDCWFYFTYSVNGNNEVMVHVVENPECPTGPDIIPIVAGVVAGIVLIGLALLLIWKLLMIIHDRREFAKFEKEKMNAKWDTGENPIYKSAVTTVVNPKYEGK
substance,measurement,setting,value
2.5D-Fc fusion protein,Kd,[1],1.7 nM
same,Kd,[2],1.4 nM
2.5F-Fc fusion protein,Kd,[1],5.9 nM
same,Kd,[3],9.2 nM
same,Kd,[2],6.9 nM
Alexa-647-labeled knottin 2.5D (designed binder),percent of binding to wt-αVβ3,[4],28%
Alexa-647-labeled knottin 2.5F (designed binder),percent of binding to wt-αVβ3,[4],85%
QG^5RGDWA^10P (disulfide) [2.5D],integrin selectivity (in words),integrins αVβ3 and α5β1,αVβ3-specific
same,agonist character inferred from βA domain conformational change,Human αVβ3 ectodomain,partial agonists
same,affinity to αVβ3 (in words),αVβ3 [5],nanomolar affinity
RP^5RGDNP^10P (disulfide) [2.5F],integrin selectivity (in words),integrins αVβ3 and α5β1,binds both αVβ3 and α5β1
same,agonist character inferred from βA domain conformational change,Human αVβ3 ectodomain,partial agonists
same,affinity to α5β1 (in words),α5β1,nanomolar affinity
same,affinity to αVβ3 (in words),αVβ3 [5],nanomolar affinity
cilengitide: partial agonist targeting αVβ3,agonist/antagonist character at αVβ3,αVβ3 [6],partial agonist
same,agonist-like behavior (in words),αVβ3 [7],agonist-like behavior
same,pharmacokinetics (in words),[8]; likely related to failure in glioblastoma,unfavorable pharmacokinetics
same,survival of patients (in words),[8]; primary targeting of αVβ3,failed to prolong survival of patients with glioblastoma
